This is an account of results in ChEMBL document CHEMBL1124054, “Synthesis and biological activity of ketomethylene-containing nonapeptide analogues of snake venom angiotensin converting enzyme inhibitors” (J Med Chem, 1988).

Assay [1] concerns the target Angiotensin-converting enzyme (Oryctolagus cuniculus) (UniProt P12822). In words: Inhibition of Angiotensin I converting enzyme from rabbit lung. The conditions noted are these: read-out: I50.
Assay [2] deals with T1, Angiotensin-converting enzyme (Rattus norvegicus, UniProt P47820).
T1 sequence (P47820 whole entry): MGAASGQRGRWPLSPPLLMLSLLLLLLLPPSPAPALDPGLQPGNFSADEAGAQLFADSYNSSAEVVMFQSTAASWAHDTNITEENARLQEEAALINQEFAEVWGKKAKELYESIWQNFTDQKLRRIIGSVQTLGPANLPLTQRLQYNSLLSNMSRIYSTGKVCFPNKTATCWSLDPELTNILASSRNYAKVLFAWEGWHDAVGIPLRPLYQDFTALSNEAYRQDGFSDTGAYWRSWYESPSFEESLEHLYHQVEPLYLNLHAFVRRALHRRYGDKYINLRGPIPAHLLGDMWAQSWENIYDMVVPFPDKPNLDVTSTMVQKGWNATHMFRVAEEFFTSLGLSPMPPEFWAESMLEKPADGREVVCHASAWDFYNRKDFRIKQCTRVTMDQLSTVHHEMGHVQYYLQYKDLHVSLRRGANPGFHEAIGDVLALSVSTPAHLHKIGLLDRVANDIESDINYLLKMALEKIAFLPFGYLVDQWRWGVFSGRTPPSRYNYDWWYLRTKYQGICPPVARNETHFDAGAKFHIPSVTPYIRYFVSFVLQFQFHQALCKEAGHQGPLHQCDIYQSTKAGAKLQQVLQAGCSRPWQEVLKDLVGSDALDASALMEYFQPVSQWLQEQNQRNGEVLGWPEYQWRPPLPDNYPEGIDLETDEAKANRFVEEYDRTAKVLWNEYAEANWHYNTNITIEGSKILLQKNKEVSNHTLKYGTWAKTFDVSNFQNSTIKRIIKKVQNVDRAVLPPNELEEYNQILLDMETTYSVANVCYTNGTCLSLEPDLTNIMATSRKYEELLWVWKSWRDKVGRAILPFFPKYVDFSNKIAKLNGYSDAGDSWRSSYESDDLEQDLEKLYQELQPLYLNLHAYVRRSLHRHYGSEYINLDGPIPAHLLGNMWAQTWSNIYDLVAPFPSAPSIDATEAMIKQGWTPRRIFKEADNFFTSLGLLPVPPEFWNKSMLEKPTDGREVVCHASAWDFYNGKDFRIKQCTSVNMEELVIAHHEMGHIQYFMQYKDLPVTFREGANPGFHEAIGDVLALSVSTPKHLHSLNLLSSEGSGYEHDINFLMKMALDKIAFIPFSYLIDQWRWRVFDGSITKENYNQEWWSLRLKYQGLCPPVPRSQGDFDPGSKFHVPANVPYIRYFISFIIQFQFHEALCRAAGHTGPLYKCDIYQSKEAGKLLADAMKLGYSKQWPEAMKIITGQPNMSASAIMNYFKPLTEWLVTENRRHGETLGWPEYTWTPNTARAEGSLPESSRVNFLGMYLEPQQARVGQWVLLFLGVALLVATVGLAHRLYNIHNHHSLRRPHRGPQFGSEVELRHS
In words: Inhibition of Angiotensin I converting enzyme in normotensive rat. Format: functional. The following applies: read-out: I50 (converted).

Assay [3] relates to Rattus norvegicus. As to the kind of experiment: Inhibition of angiotensin I induced blood pressure in normotensive anesthetized rats at 100 ug/kg (i.v.) for 1.5 min. Format: functional. The gist of the method:
(§1)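 Male Sprague-Dawley normotensive rats (290-540 g), pentobarbital-anesthetized (50 mg/kg ip), intubated. Jugular vein cannulated for iv dosing and carotid artery for blood pressure. Control pressor response to angiotensin I (175 ng/kg iv) taken after vehicle (1 mL/kg). Compound given iv in distilled water or 5% sodium bicarbonate. Angiotensin I challenge repeated at 1.5 to 75 min, rise in pressure compared with control.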

Assay [4] has as its system Rattus norvegicus. As to the kind of experiment: Inhibition of angiotensin I induced blood pressure in normotensive anesthetized rats at 100 ug/kg (i.v.) for 10 min. Format: functional. The gist of the method: as §1
For assay [5], the system named is Rattus norvegicus. In words: Inhibition of angiotensin I induced blood pressure in normotensive anesthetized rats at 100 ug/kg (i.v.) for 30 min. Format: functional. The gist of the method:
as §1

Assay [6] concerns Rattus norvegicus. As to the kind of experiment: Inhibition of angiotensin I induced blood pressure in normotensive anesthetized rats at 100 ug/kg (i.v.) for 5 min. Format: functional. The gist of the method:
as §1

For assay [7], the system named is Rattus norvegicus. In words: Inhibition of angiotensin I induced blood pressure in normotensive anesthetized rats at 100 ug/kg (i.v.) for 60 min. Format: functional. The gist of the method: as §1
Assay [8] deals with Rattus norvegicus. As to the kind of experiment: Inhibition of angiotensin I induced blood pressure in normotensive anesthetized rats at 100 ug/kg (i.v.) for 75 min. Format: functional. The gist of the method: as §1
Assay [9] relates to Rattus norvegicus. In words: Inhibition of angiotensin I induced blood pressure in normotensive anesthetized rats at 30 ug/kg (i.v.) for 1.5 min. The format is functional. The gist of the method: as §1
Assay [10] concerns Rattus norvegicus. As to the kind of experiment: Inhibition of angiotensin I induced blood pressure in normotensive anesthetized rats at 30 ug/kg (i.v.) for 10 min. Format: functional. The gist of the method: as §1
For assay [11], the system named is Rattus norvegicus. In words: Inhibition of angiotensin I induced blood pressure in normotensive anesthetized rats at 30 ug/kg (i.v.) for 30 min. Format: functional. The gist of the method: as §1
For assay [12], the system named is Rattus norvegicus. In words: Inhibition of angiotensin I induced blood pressure in normotensive anesthetized rats at 30 ug/kg (i.v.) for 5 min. The format is functional. The gist of the method:
as §1

For assay [13], the system named is Rattus norvegicus. In words: Inhibition of angiotensin I induced blood pressure in normotensive anesthetized rats at 3 ug/kg (i.v.) for 1.5 min. Format: functional. The gist of the method:
as §1

Assay [14] has as its system Rattus norvegicus. As to the kind of experiment: Inhibition of angiotensin I induced blood pressure in normotensive anesthetized rats at 3 ug/kg (i.v.) for 10 min. Format: functional. The gist of the method:
as §1

The subject of assay [15] is Rattus norvegicus. As to the kind of experiment: Inhibition of angiotensin I induced blood pressure in normotensive anesthetized rats at 3 ug/kg (i.v.) for 5 min. The format is functional. The gist of the method:
as §1

Each structure is given as a SMILES string. Non-standard residues stand in square brackets, D forms with d. Residues, ends and D or L forms follow the SMILES beside them. pGlu = O=C1CC[C@@H](C(=O)O)N1; Nle = CCCC[C@H](N)C(=O)O

For the compound `CC[C@H](C)[C@H](NC(=O)[C@H](CCC(N)=O)NC(=O)[C@@H]1CCCN1C(=O)CNC(=O)[C@@H]1CCCN1C(=O)[C@H](Cc1c[nH]c2ccccc12)NC(=O)[C@@H]1CCC(=O)N1)C(=O)N1CCC[C@H]1C(=O)N1CCC[C@H]1C(=O)O` ([pGlu]WPGPQIPP-OH), in assay [1], the IC50 worked out at 1.9 µM.
Consider `C[C@H](NC(=O)[C@H](Cc1ccccc1)NC(=O)[C@H](CCCCN)NC(=O)[C@@H]1CCCN1C(=O)[C@H](CCCN=C(N)N)NC(=O)[C@@H]1CCCN1C(=O)[C@H](Cc1c[nH]c2ccccc12)NC(=O)[C@@H]1CCC(=O)N1)C(=O)N1CCC[C@H]1C(=O)O` ([pGlu]WPRPKFAP-OH), for which, in [1], the IC50 turned out to be 0.05 µM.
Same read-out and setting: as for `CC[C@H](C)[C@H](NC(=O)[C@H](CCC(N)=O)NC(=O)[C@@H]1CCCN1C(=O)[C@H](CCCN=C(N)N)NC(=O)[C@@H]1CCCN1C(=O)[C@H](Cc1ccc(O)cc1)NC(=O)[C@@H]1CCC(=O)N1)C(=O)N1CCC[C@H]1C(=O)N1CCC[C@H]1C(=O)O` ([pGlu]YPRPQIPP-OH), the figure is 2.6 µM.
Take `CCCC[C@H](NC(=O)[C@@H]1CCC(=O)N1)C(=O)N[C@@H](Cc1ccccc1)C(=O)N[C@@H](C)C(=O)N1CCC[C@H]1C(=O)O` ([pGlu][Nle]FAP-OH): in assay [2], the IC50 is 0.359 µM.
For `C[C@H](CS)C(=O)N1CCC[C@H]1C(=O)O` [CAPTOPRIL], the Inhibition over time in [3] worked out at 71.5%; in [4], 51.1%; in assay [5], 27.3%; in assay [6], 83.5%; in assay [7] it was 1.8%; in assay [8], 0%. For the same compound, the Inhibition over time was found to be 78.3% in [9]; 8.3% in assay [10]; 0% in [11]; 60.5% in assay [12]; 18.7% in [13]; 0% in assay [14]. The compound also registered an Inhibition over time in assay [15] of 8.3%.
Turning to `CC[C@H](C)[C@H](NC(=O)[C@H](CCC(N)=O)NC(=O)[C@@H]1CCCN1C(=O)[C@H](CCCNC(=N)N)NC(=O)[C@@H]1CCCN1C(=O)[C@H](Cc1c[nH]c2ccccc12)NC(=O)[C@@H]1CCC(=O)N1)C(=O)N1CCC[C@H]1C(=O)N1CCC[C@H]1C(=O)O` [TEPROTIDE], the IC50 in assay [1] was determined as 1.1 µM.
